Laboratory results published in PMC6930011 (Journal of the American Chemical Society, 2019).
Where no end group is shown, it is not given here.

Legend:
hPTHR1 = assay: Washout assay of cAMP signaling duration; type: cell-based, human; conditions: excess PTHR1 antagonist (D)Trp^12,Tyr^34-bPTH(7-34) during washout; 1 nM agonist
Method in brief: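 HEK293 cells stably expressing hPTHR1, with β-arrestin at endogenous levels, were stimulated with 1 nM agonist for a defined period. Agonist was then washed off and cAMP monitored during the ligand-off phase, with excess antagonist present after washout and, in some runs, BA1 added as well. Output was area under curve, normalized to PTH(1-34)-NH2 at 1 nM. Data were mean ± s.e.m. from n = 3–4 independent experiments, compared by one-way ANOVA.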

PTHR1 = type: cell-based; conditions: HEK293 cells stably expressing HA-tagged PTHR1
human PTHR1 = assay: cAMP production, GloSensor assay in HEK-293 cells stably expressing human PTHR1; type: cell-based; conditions: relative to PTH(1-34)-NH2; Figure S2

Row | Substance | effect of antagonist after washout on duration and extent of cAMP production (hPTHR1) | co-IP of the PTHR1 and endogenous β-arrestin (PTHR1) | potency in stimulating cAMP production, fold less potent than PTH(1-34)-NH2 (human PTHR1)
1 | PTH(1-34)-NH2 | only a modest drop | effectively induced co-IP | 
2 | Trp^1-PTHrP(1-36)-NH2 (WVSEHQLLHDKGKSIQDLRRRFFLHHLIAEIHTAEI-NH2; UniProt P12272 37-72, looked up, variant A1W) |  |  | ~ 5 fold
3 | Tyr^1-PTH(1-34)-NH2 (YVSEIQLMHNLGKHLNSMERVEWLRKKLQDVHNF-NH2; UniProt P01270 32-65, looked up, variant S1Y) |  |  | ~ 5 fold
